Results on 20 compounds are retold here after ChEMBL document CHEMBL3352462, “Aldosterone synthase inhibitors as promising treatments for mineralocorticoid dependent cardiovascular and renal diseases” (J Med Chem, 2014).

Each structure is given as a SMILES string. Bounds are passed on as bounds.

For series [1], the species on record is Homo sapiens. The series can be described thus: Selectivity ratio of IC50 for human CYP11B1 to IC50 for human CYP11B2. In short, it runs like this: (§1)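 Whole-cell assay in V79MZ (Chinese hamster lung fibroblast) cells stably expressing human CYP11B2; a parallel line stably expressing human CYP11B1 gives the counter-target IC50. Selectivity is expressed as the CYP11B1/CYP11B2 IC50 ratio.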

Series [2] deals with T1, Cytochrome P450 11B2, mitochondrial (Homo sapiens, UniProt P19099).
T1 sequence (P19099 whole entry): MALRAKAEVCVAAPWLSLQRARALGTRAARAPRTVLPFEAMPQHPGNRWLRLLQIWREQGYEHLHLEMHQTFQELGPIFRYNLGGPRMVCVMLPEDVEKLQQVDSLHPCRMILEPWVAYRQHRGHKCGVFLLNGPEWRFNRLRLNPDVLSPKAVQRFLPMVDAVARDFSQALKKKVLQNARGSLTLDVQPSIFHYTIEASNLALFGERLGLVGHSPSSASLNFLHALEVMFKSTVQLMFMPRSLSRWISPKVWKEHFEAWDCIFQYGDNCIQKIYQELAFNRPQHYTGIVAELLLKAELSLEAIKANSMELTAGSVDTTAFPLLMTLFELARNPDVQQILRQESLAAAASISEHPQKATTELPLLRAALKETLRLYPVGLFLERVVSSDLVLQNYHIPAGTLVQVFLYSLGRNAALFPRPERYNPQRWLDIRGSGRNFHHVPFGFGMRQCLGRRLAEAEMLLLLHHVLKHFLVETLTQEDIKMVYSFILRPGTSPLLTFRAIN
Description: Inhibition of human aldosterone synthase in homogenized rat glomerulosa tissue.

Another series addresses T2, Cytochrome P450 1A2 (Homo sapiens, UniProt P05177).
T2 sequence (P05177 whole entry): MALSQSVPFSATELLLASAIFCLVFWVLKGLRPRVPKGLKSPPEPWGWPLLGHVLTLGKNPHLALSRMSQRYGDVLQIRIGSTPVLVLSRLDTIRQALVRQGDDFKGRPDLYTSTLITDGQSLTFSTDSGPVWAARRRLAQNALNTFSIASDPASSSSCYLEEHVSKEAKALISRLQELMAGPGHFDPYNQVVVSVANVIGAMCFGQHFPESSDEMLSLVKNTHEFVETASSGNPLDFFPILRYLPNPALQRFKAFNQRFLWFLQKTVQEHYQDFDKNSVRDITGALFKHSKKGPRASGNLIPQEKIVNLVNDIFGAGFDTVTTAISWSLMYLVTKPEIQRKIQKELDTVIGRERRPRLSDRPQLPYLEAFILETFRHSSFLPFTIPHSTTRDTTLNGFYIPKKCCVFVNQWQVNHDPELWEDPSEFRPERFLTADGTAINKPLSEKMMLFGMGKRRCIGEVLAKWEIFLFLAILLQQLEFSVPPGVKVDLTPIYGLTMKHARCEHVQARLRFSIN
The series can be described thus: Inhibition of CYP1A2 (unknown origin). Type of series: ADME.

The target of series [3] is T1, Cytochrome P450 11B2, mitochondrial. Description: Inhibition of human CYP11B2 expressed in NCI-H295R cells assessed as reduction in aldosterone formation. The class given is cell-based.
For series [4] the target is unchanged. Description: Inhibition of human aldosterone synthase by cell based assay.
For series [5] the target is unchanged. The series can be described thus: Inhibition of human CYP11B2 expressed in G402 cells. The class given is cell-based, G-402.
For series [6] the target is unchanged. The series can be described thus: Inhibition of human aldosterone synthase expressed in V79 MZ cells. Type of series: cell-based, V79MZ. The method in brief:
as §1

The species named for series [7] is Homo sapiens. The series can be described thus: Decrease in diastolic blood pressure in hypertension patient at 50 mg, bid for 8 weeks. Type of series: functional, Artery.
For series [8], the species on record is Homo sapiens. The series can be described thus: Increase in aldosterone level in sodium depleted healthy human plasma. The class given is functional.
The species entered for series [9] is Homo sapiens. Description: Increase in aldosterone level in sodium depleted healthy human urine. The class given is functional.
The species entered for series [10] is Homo sapiens. Description: Increase in aldosterone level in primary aldosteronism patient plasma at 50 mg, bid for 31 days. Type of series: functional.
The target in series [11] is T1, Cytochrome P450 11B2, mitochondrial. The series can be described thus: Inhibition of human aldosterone synthase.
The target of series [12] is T3, Cytochrome P450 11B1, mitochondrial (Homo sapiens, UniProt P15538).
T3 sequence (P15538 whole entry): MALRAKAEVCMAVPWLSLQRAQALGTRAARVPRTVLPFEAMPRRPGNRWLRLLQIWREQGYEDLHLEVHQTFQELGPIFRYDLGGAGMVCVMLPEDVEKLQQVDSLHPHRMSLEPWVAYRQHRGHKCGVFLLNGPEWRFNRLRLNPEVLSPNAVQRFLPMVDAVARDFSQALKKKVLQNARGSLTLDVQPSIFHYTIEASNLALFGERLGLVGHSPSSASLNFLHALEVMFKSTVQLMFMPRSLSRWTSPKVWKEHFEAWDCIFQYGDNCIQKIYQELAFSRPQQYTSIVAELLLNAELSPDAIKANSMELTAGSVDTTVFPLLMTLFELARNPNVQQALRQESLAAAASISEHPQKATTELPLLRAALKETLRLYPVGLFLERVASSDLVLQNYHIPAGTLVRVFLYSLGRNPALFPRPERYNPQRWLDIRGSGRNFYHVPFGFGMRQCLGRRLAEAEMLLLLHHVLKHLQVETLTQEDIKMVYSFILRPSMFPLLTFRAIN
The series can be described thus: Inhibition of human CYP11B1 expressed in NCI-H295R cells at 100 nM. Type of series: cell-based.

Series [13] is described as follows: Tmax in sodium depleted healthy human. The following applies: in vivo.
Series [14] is described as follows: Elimination half life in sodium depleted healthy human. The conditions noted are these: in vivo.
For series [15], the target named is T1, Cytochrome P450 11B2, mitochondrial. The series can be described thus: Inhibition of human aldosterone synthase expressed in V79 MZ cells assessed as inhibition of aldosterone synthesis. The class given is cell-based, V79MZ.
For series [16], the system named is Rattus norvegicus. Description: Decrease in corticosterone level Wistar rat plasma at 4 mg/kg, po measured after 2 hrs by radioimmunoassay. The class given is functional.
The subject of series [17] is Rattus norvegicus. The series can be described thus: Decrease in aldosterone level Wistar rat plasma at 4 mg/kg, po measured after 2 hrs by radioimmunoassay. The class given is functional.
The target in series [18] is T4, Cytochrome P450 11B2, mitochondrial (Rattus norvegicus, UniProt P30099).
T4 sequence (P30099 whole entry): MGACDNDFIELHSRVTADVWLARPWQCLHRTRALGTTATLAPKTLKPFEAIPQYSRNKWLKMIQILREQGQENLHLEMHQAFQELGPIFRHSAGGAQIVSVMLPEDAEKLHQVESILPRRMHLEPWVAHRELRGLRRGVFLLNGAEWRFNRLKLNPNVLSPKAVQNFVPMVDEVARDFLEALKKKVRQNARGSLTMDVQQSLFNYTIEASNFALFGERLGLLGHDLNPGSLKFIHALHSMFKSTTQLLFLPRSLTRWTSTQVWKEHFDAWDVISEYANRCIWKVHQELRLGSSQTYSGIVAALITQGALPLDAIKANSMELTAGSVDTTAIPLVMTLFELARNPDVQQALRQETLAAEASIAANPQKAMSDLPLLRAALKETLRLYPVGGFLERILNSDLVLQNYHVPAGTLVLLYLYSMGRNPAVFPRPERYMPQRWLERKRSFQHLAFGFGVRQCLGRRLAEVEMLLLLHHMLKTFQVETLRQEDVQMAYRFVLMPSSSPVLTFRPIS
Description: Inhibition of aldosterone synthase in rat adrenal assessed as decrease in aldosterone level at 100 uM.

For series [19], the target named is T4, Cytochrome P450 11B2, mitochondrial. Description: Inhibition of aldosterone synthase in rat adrenal assessed as decrease in 18-OH-corticosterone level at 100 uM.
Series [20] deals with Rattus norvegicus. The series can be described thus: Decrease in myocardial fibrosis in SHR rat at 1.2 mg/kg/day, po. The conditions noted are these: Myocardium, read-out: INH.

On to `CCS(=O)(=O)NCc1cncc(-c2c(C)c3ccccc3n2C)c1`, for which, in the series listed under Homo sapiens [1], the Ratio IC50 came out at 322.
The IC50 is the concentration that inhibits the measured activity by half. As for `c1ccc2c(-c3cccc4cncn34)cccc2c1`, the IC50 in series [2] amounted to 50 nM.
For the compound `c1cncc(C2CCCCCCC2)c1`, the Ratio IC50 in the series filed under Homo sapiens [1] worked out at 50. The compound also returned an IC50 against Cytochrome P450 1A2 of over 100000 nM.
As to `Cn1c(-c2cncc3ccccc23)nc2ccc(F)c(F)c21`, the Ratio IC50 in the series filed under Homo sapiens [1] is over 1000.
Regarding `CCS(=O)(=O)N(Cc1cncc(-c2cccc(Cl)c2Cl)c1)C1CC1`, the IC50 in series [3] turned out to be 5 nM.
For `Oc1ccc2c(c1)CC(Cc1ccncc1)C2` (stereo not drawn), the Ratio IC50 in the series filed under Homo sapiens [1] is under 5. Besides, it took 59 nM to reach half-maximal inhibition in [4] (IC50).
For the compound `CC1(C)c2cc(Cl)ccc2C(=O)N1c1cncc(C2CCCN(S(C)(=O)=O)C2)n1` (stereo not drawn), the Ratio IC50 in the series listed under Homo sapiens [1] is 589. In series [5], this compound yielded an IC50 of 2.8 nM.
Turning to `COc1cccc2c1CCC1C(c3cnc[nH]3)C21` (stereo not drawn), in the series filed under Homo sapiens [1], the Ratio IC50 worked out at 2. The compound also yielded an IC50 in series [4] of 41 nM.
For `Cc1cncc(-c2cc3n(n2)CCC(=O)N3)c1`, the Ratio IC50 in the series listed under Homo sapiens [1] came out at 128. The compound further returned an IC50 in series [6] of 2.2 nM.
For the compound `COC(=O)[C@@H]1CC2=CC(=O)CC[C@]2(C)[C@@]23O[C@@H]2C[C@@]2(C)[C@@H](CC[C@@]24CCC(=O)O4)[C@H]13` [EPLERENONE], the Activity in the series filed under Homo sapiens [7] was -7.9 mmHg; in the series listed under Homo sapiens [8], 38%; in the series listed under Homo sapiens [9] it was 88%; in the series filed under Homo sapiens [10], 89%.
`Cc1ccncc1-c1cc(F)c2c(c1)CCc1nnc(C)n1-2`: the Ratio IC50 in the series filed under Homo sapiens [1] was 421.
As usually defined, the inhibition is how much of the control response was suppressed. Take `CCOC(=O)c1cncn1C1c2ccccc2C(=O)OC1(C)C` (stereo not drawn): the IC50 in [11] was found to be 3 nM. For the same compound, the inhibition at 0.1 µM in series [12] stood at 94%.
For orientation: Tmax means the time at which the peak concentration occurs. Usually half-life stands for the time in which the quantity being followed falls by half. Higher therefore signals slow loss. In the case of `N#Cc1ccc([C@H]2CCc3cncn32)c(F)c1` [OSILODROSTAT], the Tmax in series [13] amounted to 1 h. In addition, the half-life in series [14] was 4 h.
As for `Cn1c(=O)oc2cc(-c3cncc(C(O)C(F)(F)F)c3)ccc21` (stereo not drawn), the IC50 in [3] is 1.4 nM.
For `CN[C@@H]1C[C@H]2O[C@@](C)([C@@H]1OC)n1c3ccccc3c3c4c(c5c6ccccc6n2c5c31)C(=O)NC4` [STAUROSPORINE], in series [15], the IC50 is 11 nM.
With `N#Cc1ccc2c(c1)C1(CCC2)OCCn2cncc21` (stereo not drawn), the inhibition in vivo at 4 mg/kg was 15% in the series with Rattus norvegicus [16] and 82% in the series with Rattus norvegicus [17].
For `CC(O)c1c(F)cncc1-c1cc2cc(Cl)c(F)cc2o1` (stereo not drawn), the Ratio IC50 in the series filed under Homo sapiens [1] amounted to 427. Besides, the IC50 in series [3] worked out at 2.5 nM.
Compound `CSc1ccc(C2CCCn3cncc32)cc1` (stereo not drawn) returned an inhibition in vivo at 4 mg/kg in the series with Rattus norvegicus [17] of 62%.
As to `CC(=O)S[C@@H]1CC2=CC(=O)C=C[C@]2(C)[C@H]2CC[C@@]3(C)[C@@H]([C@@H]4C[C@@H]4[C@@]34CCC(=O)O4)[C@H]12` [MESPIRENONE], the inhibition at 100 µM in series [18] and in series [19] was over 40% throughout.
For `N#Cc1ccc([C@H]2CCCc3cncn32)cc1` [DEXFADROSTAT], the inhibition in vivo at 1.2 mg/kg/day in the series on Rattus norvegicus [20] amounted to 50%.
